Data from ChEMBL document CHEMBL1127289, “DNA-directed alkylating agents. 6. Synthesis and antitumor activity of DNA minor groove-targeted aniline mustard analogues of pibenzimol (Hoechst 33258)” (J Med Chem, 1994).
Activity calls are given as the source filed them.

Key:
P388 = experiment: Concentration of the drug to inhibit wild type P388 murine leukemia cell growth in culture; format: functional, cell-based; details: Mus musculus
Procedure, shortened: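 P388 cells maintained in log phase in RPMI 1640 with 10% fetal calf serum. Drug present throughout 72 h growth. Final density read by a modified MTT method. IC50 is the nominal concentration reducing cell density to 50% of controls, with eight control cultures per plate.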

Nucleic Acid [1] = experiment: (§1) Intrinsic association constant for reversible binding of compounds to calf thymus DNA at 20 degree C; format: nucleic-acid assay; details: Bos taurus
Mus musculus [2] = species: Mus musculus; experiment: Tested for percentage increase in lifespan of drug-treated tumor-bearing animals when treated at optimal dose; NA=Inactive; format: functional, organism-based
Procedure, shortened: (§2)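 P388 leukemia: 10^6 tumor cells inoculated intraperitoneally. 24 h later (day 1), a single intraperitoneal dose in 0.1 mL of 30% v/v EtOH/water. The optimal dose is given in mg/kg. ILS is the percentage increase in lifespan at the optimal dose; ILS > 20% is considered significant. Groups of 6 animals, with long-term survivors counted.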

Mus musculus [3] = experiment: Tested for the intraperitoneal optimal dose of 0.1 mL in tumor cells; format: functional; procedure, shortened: as §2
CHO-AA8 [4] = experiment: Concentration of the drug to inhibit chinese hamster ovary derived cell (AA8) growth in culture; format: functional, cell-based; details: Cricetulus griseus
Procedure, shortened: (§3)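 AA8 (wild-type) and UV4 (mutant) lines maintained in log phase in Alpha MEM with 10% fetal calf serum. Drug exposure for 18 h, ended by three washes in fresh medium, then a further 72 h growth. Cell density read by methylene blue staining. IC50 is the nominal concentration giving 50% of control density, with eight controls per plate. HF = IC50(AA8)/IC50(UV4).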

Nucleic Acid [5] = experiment: as §1; format: functional; design: scale not given here; details: Bos taurus
Mus musculus [6] = species: Mus musculus; experiment: Tested for percentage increase in lifespan of drug-treated tumor-bearing animals when treated at optimal dose; Inactive; format: functional, organism-based; procedure, shortened: as §2
[7] = (§4) Hypersensitivity factor(HF) was determined as ratio of IC50(AA8) to IC50(UV4); format: functional; procedure, shortened: as §3
Mus musculus [8] = species: Mus musculus; experiment: Tested for percentage increase in lifespan of drug-treated tumor-bearing animals when treated at optimal dose; format: functional; procedure, shortened: as §2
CHO-AA8 [9] = experiment: as §4; format: functional, Cricetulus griseus; procedure, shortened: as §3

CCN(CCCl)c1cc(CN(C)C)cc(NC(=O)c2ccc(C(=O)Nc3cc(CN(C)C)cc(N(CC)CCCl)c3)cc2)c1
IC50 (P388): 7000 nM

CN1CCN(c2ccc3[nH]c(-c4ccc5[nH]c(-c6ccc(O)cc6)nc5c4)nc3c2)CC1 [HOECHST 33258]
DNA binding (Nucleic Acid [1]): 1.82 log M-1 | ILS (Mus musculus [2]): inactive | OD (Mus musculus [3]): 20 mg/kg | IC50 (P388): 1200 nM

CN1CCN(c2ccc3[nH]c(-c4ccc5[nH]c(CCCc6ccc(N(CCCl)CCCl)cc6)nc5c4)nc3c2)CC1
IC50 (CHO-AA8 [4]): 1320 nM | DNA binding (Nucleic Acid [5]): 4.55 M⁻¹ | ILS (Mus musculus [6]): inactive | OD (Mus musculus [3]): 5.9 mg/kg | IC50 (P388): 20 nM | Ratio [7]: 46

CN1CCN(c2ccc3[nH]c(-c4ccc5[nH]c(CCc6ccc(N(CCCl)CCCl)cc6)nc5c4)nc3c2)CC1
IC50 (CHO-AA8 [4]): 330 nM | DNA binding (Nucleic Acid [5]): 6.3 M⁻¹ | ILS (Mus musculus [8]): 52% | OD (Mus musculus [3]): 3.9 mg/kg | IC50 (P388): 10 nM | Ratio [7]: 47

CN1CCN(c2ccc3[nH]c(-c4ccc5[nH]c(CCCCCCc6ccc(N(CCCl)CCCl)cc6)nc5c4)nc3c2)CC1
IC50 (CHO-AA8 [4]): 400 nM | DNA binding (Nucleic Acid [5]): 3.89 M⁻¹ | ILS (Mus musculus [8]): 23% | OD (Mus musculus [3]): 8.9 mg/kg | IC50 (P388): 60 nM | Ratio [7]: 20

CN1CCN(c2ccc3[nH]c(-c4ccc5[nH]c(Cc6ccc(N(CCCl)CCCl)cc6)nc5c4)nc3c2)CC1
IC50 (CHO-AA8 [4]): 1500 nM | DNA binding (Nucleic Acid [5]): 6.73 M⁻¹ | ILS (Mus musculus [8]): 71% | OD (Mus musculus [3]): 13.3 mg/kg | IC50 (P388): 850 nM | Ratio [7]: 59

CN1CCN(c2ccc3[nH]c(-c4ccc5[nH]c(-c6ccc(N(C)CCCl)cc6)nc5c4)nc3c2)CC1
IC50 (CHO-AA8 [4]): 5750 nM | ILS (Mus musculus [8]): 86% | OD (Mus musculus [3]): 30 mg/kg | IC50 (P388): 500 nM | Ratio [7]: 14

CN1CCN(c2ccc3[nH]c(-c4ccc5[nH]c(-c6ccc(N(CCCl)CCCl)cc6)nc5c4)nc3c2)CC1
IC50 (CHO-AA8 [4]): 1680 nM | Ratio (CHO-AA8 [9]): 24 | DNA binding (Nucleic Acid [1]): 7.52 log M-1 | ILS (Mus musculus [8]): 106% | OD (Mus musculus [3]): 30 mg/kg | IC50 (P388): 800 nM

CCN(CC)c1ccc(-c2nc3cc(-c4nc5cc(N6CCN(C)CC6)ccc5[nH]4)ccc3[nH]2)cc1
IC50 (CHO-AA8 [4]): 10000 nM | Ratio (CHO-AA8 [9]): 1.5 | DNA binding (Nucleic Acid [1]): 6.24 log M-1 | ILS (Mus musculus [8]): 50% | OD (Mus musculus [3]): 20 mg/kg | IC50 (P388): 1200 nM
